Test results reported in ChEMBL document CHEMBL1671814, “Discovery of a 3-pyridylacetic acid derivative (TAK-100) as a potent, selective and orally active dipeptidyl peptidase IV (DPP-4) inhibitor” (J Med Chem, 2011).
Active and inactive are the calls of the source. The rule behind the calls is not given here.

Legend:
[1] = target: Dipeptidyl peptidase 2 (Rattus norvegicus, UniProt Q9EPB1); experiment: Inhibition of rat kidney DPP2 after 60 mins
Method in brief: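 Rat kidney DPP-2, partially purified, preincubated with compound (DMSO) for 20 min at room temperature in […] buffer pH 5.5. Reaction started with H-Lys-Ala-pNA, added at 1 mmol/L, and run 60 min at 37 °C. A405 read at start and end against substrate-only and no-compound wells. IC50 from concentration-response curves, mean with 95% CI (n = 3).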

[2] = target: Dipeptidyl peptidase 8 (Homo sapiens, UniProt Q6V1X1); experiment: Inhibition of FLAG-tagged human DPP8 expressed in human 293F cells after 90 mins; format: cell-based
[3] = target: Dipeptidyl peptidase 9 (Homo sapiens, UniProt Q86TI2); experiment: Inhibition of FLAG-tagged human DPP9 expressed in human 293F cells after 90 mins; format: cell-based
[4] = Metabolic stability in dog liver microsomes assessed as compound remaining at 1 uM after 20 mins relative to basal level; format: ADME, Canis lupus familiaris, Microsome; details: read-out: Stability
Method in brief: (§1)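 Rat, dog or human hepatic microsomes ([…] final) mixed on ice with 1 μmol/L compound. Reaction started with NADPH and run 20 min at 37 °C, then stopped with ice-cold acetonitrile. Zero-time controls stopped before compound addition. Supernatant analysed by HPLC-UV. Result given as % remaining.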

[5] = Half life in dog at 1 mg/kg, po; format: ADME, organism-based, Canis lupus familiaris; set-up: dose 1 mg/kg, route oral; details: in vivo
Method in brief: (§2)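 Single doses to rats (n = 3) and dogs (n = 4), intravenous 0.1 mg/kg and oral 1.0 mg/kg. Plasma obtained from serial blood samples and deproteinized with acetonitrile containing an internal standard. Supernatant diluted with 0.01 mol/L ammonium acetate. Drug quantified by LC/MS/MS. Values given as mean ± deviation.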

[6] = Metabolic stability in rat liver microsomes assessed as compound remaining at 1 uM after 20 mins relative to basal level; format: ADME, Microsome; details: read-out: Stability; method in brief: as §1
[7] = Solubility of the compound at pH 6.8 after 2 hrs; format: physicochemical; details: buffer
Method in brief: (§3)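 Thermodynamic solubility in Japanese Pharmacopoeia 15th ed. first fluid (pH 1.2) or second fluid (pH 6.8), incubated 2 h at 37 °C. Precipitate removed by filtration and filtrate quantified by HPLC.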

[8] = Solubility of the compound at pH 1.2 after 2 hrs; format: physicochemical; details: buffer; method in brief: as §3
[9] = tested on: Rattus norvegicus; experiment: Antidiabetic activity in po dosed fatty Wistar rat assessed as reduction of blood glucose excursion administered 60 mins before glucose challenge by oral glucose tolerance test; format: functional, organism-based
Method in brief: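 Female Wistar fatty rats, 13 weeks old, fasted overnight and grouped by plasma glucose and body weight (n = 6). Oral vehicle (0.5% methylcellulose) or 0.03, 0.1, 0.3 and 1 mg/kg as free base of the monohydrate. Oral glucose 1 g/kg given 1 h later. Tail-vein blood taken at 0, 10, 30 and 60 min. Plasma glucose measured enzymatically and insulin by ELISA.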

[10] = Bioavailability in dog at 0.1 mg/kg, iv and 1 mg/kg, po; format: ADME, organism-based, Canis lupus familiaris; details: in vivo; method in brief: as §2
[11] = Half life in rat at 1 mg/kg, po; format: ADME, organism-based; set-up: dose 1 mg/kg, route oral; details: in vivo; method in brief: as §2
[12] = Bioavailability in rat at 0.1 mg/kg, iv and 1 mg/kg, po; format: ADME, organism-based; details: in vivo; method in brief: as §2
[13] = organism: Canis familiaris; details: Canis lupus familiaris; Plasma; 0.5 mg/kg
[14] = Metabolic stability in human liver microsomes assessed as compound remaining at 1 uM after 20 mins relative to basal level; format: ADME, Microsome; details: read-out: Stability; method in brief: as §1

Dipeptidyl peptidase 8, sequence (Q6V1X1 whole entry): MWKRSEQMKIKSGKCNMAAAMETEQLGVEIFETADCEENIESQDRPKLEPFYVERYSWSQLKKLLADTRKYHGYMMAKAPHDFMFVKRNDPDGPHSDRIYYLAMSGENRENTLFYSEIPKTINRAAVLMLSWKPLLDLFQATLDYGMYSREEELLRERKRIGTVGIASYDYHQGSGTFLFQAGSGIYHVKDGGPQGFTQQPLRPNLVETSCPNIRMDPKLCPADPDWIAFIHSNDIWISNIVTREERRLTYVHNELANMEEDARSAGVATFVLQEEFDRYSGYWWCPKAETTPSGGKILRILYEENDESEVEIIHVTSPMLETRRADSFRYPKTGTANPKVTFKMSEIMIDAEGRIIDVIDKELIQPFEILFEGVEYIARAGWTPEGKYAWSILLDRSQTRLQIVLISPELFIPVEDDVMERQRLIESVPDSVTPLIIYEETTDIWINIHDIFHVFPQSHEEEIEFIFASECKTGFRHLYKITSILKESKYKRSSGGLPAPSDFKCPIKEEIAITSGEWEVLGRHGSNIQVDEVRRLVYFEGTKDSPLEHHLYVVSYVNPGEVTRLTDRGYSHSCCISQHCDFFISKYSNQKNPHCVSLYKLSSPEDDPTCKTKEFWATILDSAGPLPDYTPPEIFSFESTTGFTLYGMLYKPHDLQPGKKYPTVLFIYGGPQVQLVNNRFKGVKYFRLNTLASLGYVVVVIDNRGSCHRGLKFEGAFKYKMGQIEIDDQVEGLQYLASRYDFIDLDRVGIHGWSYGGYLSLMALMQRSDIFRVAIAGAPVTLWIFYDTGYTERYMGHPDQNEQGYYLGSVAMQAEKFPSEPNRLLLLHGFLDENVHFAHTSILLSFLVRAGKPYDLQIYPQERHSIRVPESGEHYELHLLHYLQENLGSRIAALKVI
Dipeptidyl peptidase 2, sequence (Q9EPB1 whole entry): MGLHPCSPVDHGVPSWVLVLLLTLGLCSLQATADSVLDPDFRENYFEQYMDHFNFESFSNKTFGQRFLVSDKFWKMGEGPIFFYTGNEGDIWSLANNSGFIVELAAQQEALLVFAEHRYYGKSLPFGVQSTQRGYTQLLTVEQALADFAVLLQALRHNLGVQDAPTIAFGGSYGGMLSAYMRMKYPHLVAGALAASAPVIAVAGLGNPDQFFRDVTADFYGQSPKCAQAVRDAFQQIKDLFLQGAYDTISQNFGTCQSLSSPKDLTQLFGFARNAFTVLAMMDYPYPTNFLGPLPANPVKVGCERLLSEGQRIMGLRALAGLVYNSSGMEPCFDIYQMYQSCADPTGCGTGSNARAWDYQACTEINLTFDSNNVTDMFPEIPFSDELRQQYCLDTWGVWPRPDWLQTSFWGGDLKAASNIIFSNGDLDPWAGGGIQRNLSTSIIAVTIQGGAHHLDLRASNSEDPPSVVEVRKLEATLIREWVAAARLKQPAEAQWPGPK
Dipeptidyl peptidase 9, sequence (Q86TI2 whole entry): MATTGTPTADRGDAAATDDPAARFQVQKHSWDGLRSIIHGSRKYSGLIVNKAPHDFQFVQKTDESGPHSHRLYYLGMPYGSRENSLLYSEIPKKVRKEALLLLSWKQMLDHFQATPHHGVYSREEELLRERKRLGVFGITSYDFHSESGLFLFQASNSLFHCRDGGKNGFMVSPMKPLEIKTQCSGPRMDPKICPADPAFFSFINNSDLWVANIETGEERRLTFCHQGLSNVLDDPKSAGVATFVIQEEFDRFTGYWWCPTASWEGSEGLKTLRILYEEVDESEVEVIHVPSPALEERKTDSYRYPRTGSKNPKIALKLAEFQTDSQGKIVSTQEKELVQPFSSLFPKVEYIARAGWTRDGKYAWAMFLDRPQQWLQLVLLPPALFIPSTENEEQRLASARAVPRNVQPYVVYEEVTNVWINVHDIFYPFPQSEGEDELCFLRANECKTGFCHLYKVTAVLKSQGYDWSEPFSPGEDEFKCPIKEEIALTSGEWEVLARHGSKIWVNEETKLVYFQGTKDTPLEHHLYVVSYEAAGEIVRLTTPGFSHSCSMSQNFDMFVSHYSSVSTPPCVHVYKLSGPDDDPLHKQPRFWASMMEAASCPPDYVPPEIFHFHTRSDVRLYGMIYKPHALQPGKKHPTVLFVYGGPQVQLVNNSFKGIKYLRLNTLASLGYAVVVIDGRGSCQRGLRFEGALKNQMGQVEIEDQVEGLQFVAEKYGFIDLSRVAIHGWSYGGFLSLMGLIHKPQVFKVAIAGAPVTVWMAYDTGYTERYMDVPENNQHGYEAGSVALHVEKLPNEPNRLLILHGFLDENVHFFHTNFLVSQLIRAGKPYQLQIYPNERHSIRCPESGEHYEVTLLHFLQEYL

Row | Structure (SMILES) | IC50 [1] [µM] | IC50 [2] [µM] | also measured
1 | Cc1ccc(-c2c(CN)c(CC(C)(C)C)nc(CC(C)C)c2C(=O)O)cc1 | 1.5 | – | –
2 | CCc1nc(CC(C)(C)C)c(CN)c(-c2ccc(C)cc2)c1C(=O)O | 4 | – | –
3 | Cc1ccc(-c2c(CN)c(CC(C)(C)C)nc(Cc3ccccc3)c2C(=O)O)cc1 | 0.25 | – | –
4 | Cc1ccc(-c2c(CN)c(CC(C)C)nc(C)c2C(=O)O)cc1 | 5.6 | – | –
5 | Cc1ccc(-c2c(CCC(=O)O)c(C)nc(CC(C)C)c2CN)cc1 | 1.1 | > 30 | IC50 [3]: > 30 µM
6 | CCCc1nc(CC(C)(C)C)c(CN)c(-c2ccc(C)cc2)c1C(=O)O | 2 | – | –
7 | Cc1ccc(-c2c(CN)c(CC(C)(C)C)nc(C)c2C(=O)O)cc1 | 10 | – | –
8 | Cc1ccc(-c2c(CC(=O)O)c(C)nc(CC(C)(C)C)c2CN)cc1 | – | > 100 | IC50 [3]: > 100 µM
9 | CCCCc1nc(C)c(C(=O)O)c(-c2ccc(C)cc2)c1CN | 11 | – | –
10 | Cc1ccc(-c2c(CC(=O)O)c(C)nc(CC(C)C)c2CN)cc1 | 50 | > 30 | IC50 [3]: > 30 µM
11 | Cc1ccc(-c2c(CN)c(CC(C)(C)C)nc(C(C)C)c2C(=O)O)cc1 | 1.6 | – | –
12 | CCc1nc(CC(C)(C)C)c(CN)c(-c2ccc(C)cc2)c1CC(=O)O.O | > 100 | > 100 | remaining at 20 min, 1 µM [4]: 96.8%; half-life [5]: 298 min; remaining at 20 min, 1 µM [6]: 100%; solubility at 2 h [7]: 930 µg/mL; solubility at 2 h [8]: > 1000 µg/mL; Activity [9]: Dose-dependent effect; bioavailability [10]: 88%; half-life [11]: 344 min; bioavailability [12]: 53.3%; inhibition [13]: Active; remaining at 20 min, 1 µM [14]: 100%
